According to ChEMBL document CHEMBL5344428, “Discovery, Crystallographic Studies, and Mechanistic Investigations of Novel Phenylalanine Derivatives Bearing a Quinazolin-4-one Scaffold as Potent HIV Capsid Modulators” (J Med Chem, 2023):

What was measured:
[1] = Cytotoxicity against human MT4 cells assessed as reduction in cell viability incubated for 5 days by MTT assay; assay type: toxicity, cell-based; conditions: MT4 cells, time 5 day
Method in brief: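 Uninfected MT-4 cells were exposed to compound, and viability was read by the MTT method. […] Each value was run in at least triplicate and averaged from at least three independent experiments.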

[2] = tested on: Human immunodeficiency virus 1; assay: Antiviral activity against HIV1 IIIB infected in human MT4 cells assessed as reduction in virus induced cytopathic effect measured after 5 days by MTT assay; assay type: functional, organism-based; conditions: Human immunodeficiency virus 1, IIIB, MT4, 120 h
Method in brief: (§1)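 MT-4 cells were infected with HIV-1 IIIB or HIV-2 ROD, and cell viability was read by MTT. […] Each value was run in at least triplicate and averaged from at least three independent experiments.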

[3] = tested on: Human immunodeficiency virus 2; assay: Antiviral activity against HIV2 ROD infected in human MT4 cells assessed as reduction in virus induced cytopathic effect measured after 5 days by MTT assay; assay type: functional, organism-based; conditions: Human immunodeficiency virus 2, ROD, MT4, 120 h; method in brief: as §1
[4] = Selectivity ratio of EC50 for antiviral activity against HIV1 IIIB infected in human MT4 cells to EC50 for antiviral activity against HIV2 ROD infected in human MT4 cells; assay type: toxicity, cell-based
Method in brief: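 Ratio is EC50 against HIV-1 IIIB divided by EC50 against HIV-2 ROD. Both EC50 values come from MTT-read protection of infected MT-4 cells.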

[5] = Selectivity index, ratio of CC50 for cytotoxicity against human MT4 cells to EC50 for antiviral activity against HIV2 ROD infected in human MT4 cells; assay type: toxicity, cell-based; conditions: read-out: Ratio CC50/EC50
Method in brief: (§2)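 SI is CC50 divided by EC50. CC50 comes from MTT viability of uninfected MT-4 cells. EC50 comes from MTT-read protection of MT-4 cells infected with HIV-1 IIIB or HIV-2 ROD. Each value was run in at least triplicate.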

[6] = Selectivity index, ratio of CC50 for cytotoxicity against human MT4 cells to EC50 for antiviral activity against HIV1 IIIB infected in human MT4 cells; assay type: toxicity, cell-based; conditions: read-out: Ratio CC50/EC50; method in brief: as §2

Row | Compound | CC50 at 120 h [1] [µM] | EC50 [2] [µM] | EC50 [3] [µM] | Ratio EC50 [4] | selectivity ratio [5] | selectivity ratio [6]
1 | COc1ccc(-n2c([C@H](Cc3cc(F)cc(F)c3)NC(=O)CN3CCN(S(=O)(=O)c4ccc([N+](=O)[O-])cc4)CC3)nc3cc(F)ccc3c2=O)cc1 | > 167 | 0.49 | 0.35 | 1.4 | > 481 | > 338
2 | COc1ccc(N(C)C(=O)[C@H](Cc2cc(F)cc(F)c2)NC(=O)CN(C(=O)Cc2c(C)[nH]c3ccccc23)C2CC2)cc1 | 112 | 3.08 | 17.3 | 0.18 | 6 | 36
3 | COC(=O)CCSc1nnc([C@H](Cc2ccccc2)NC(=O)Cc2c(C)[nH]c3ccccc23)n1-c1ccc(OC)cc1 | > 214 | 11.4 | 19.2 | 0.59 | > 11 | > 19
4 | COc1ccc(-n2c(SCCS(C)(=O)=O)nnc2[C@H](Cc2ccccc2)NC(=O)Cc2c(C)[nH]c3ccccc23)cc1 | 162 | 3.87 | 16 | 0.24 | 10 | 42
5 | COc1ccc(N(C)C(=O)[C@H](Cc2ccccc2)NC(=O)Cn2ccc(NC(=O)c3ccc(F)cc3)cc2=O)cc1 | 34.8 | > 34.8 | 16.2 | > 2.15 | 2.15 | –
6 | COc1ccc(N(C)C(=O)[C@H](Cc2cc(F)cc(F)c2)NC(=O)CN(Cc2ccc(C#N)cc2)C(=O)Cc2c[nH]c3ccc(F)cc23)cc1 | 148 | 17.2 | 5.81 | 2.97 | 26 | 9
7 | COc1ccc(-n2c(SCc3ccccn3)nnc2[C@H](Cc2ccccc2)NC(=O)Cc2c(C)[nH]c3ccccc23)cc1 | 24.2 | 2.61 | 4.16 | 0.63 | 6 | 9
8 | COc1ccc(N(C)C(=O)[C@H](Cc2cc(F)cc(F)c2)NC(=O)CN(CC2CCCCC2)C(=O)Cc2c[nH]c3ccc(Br)cc23)cc1 | 17.6 | > 17.6 | > 17.6 | – | < 1 | < 1
9 | COc1ccc(N(C)C(=O)[C@H](Cc2cc(F)cc(F)c2)NC(=O)CN(Cc2ccc(F)cc2)C(=O)Cn2nc(C(F)(F)F)c3ccccc32)cc1 | 108 | 2.53 | 12.9 | 0.2 | 8 | 42
10 | COc1ccc(N(C)C(=O)[C@H](Cc2cc(F)cc(F)c2)NC(=O)CN(Cc2ccc(F)cc2)C(=O)Cc2ccc(B(O)O)cc2)cc1 | 18.9 | 4.33 | 6.8 | 0.64 | 3 | 4
11 | COc1ccc(-n2c(SCc3ccc(S(N)(=O)=O)cc3)nnc2[C@H](Cc2ccccc2)NC(=O)Cc2c(C)[nH]c3ccccc23)cc1 | > 187 | 2.47 | 3.42 | 0.72 | > 55 | > 76
12 | COc1ccc(N(C)C(=O)[C@H](Cc2cc(F)cc(F)c2)NC(=O)CN(Cc2ccc(C#N)cc2)C(=O)Cc2ccc(B3OC(C)(C)C(C)(C)O3)cc2)cc1 | 52.4 | 17.7 | 16.2 | 1.09 | 3 | 3
13 | COc1ccc(N(C)C(=O)[C@H](Cc2cc(F)cc(F)c2)NC(=O)Cn2ccc(N)cc2=O)cc1 | > 266 | 5.36 | 15.6 | 0.34 | > 17.1 | > 49.6
14 | COc1ccc(C(=O)Nc2ccn(CC(=O)N[C@@H](Cc3ccccc3)C(=O)N(C)c3ccc(OC)cc3)c(=O)c2)cc1 | 53.1 | 29.6 | 10.7 | 2.78 | 4.98 | 1.79
15 | COc1ccc(N(C)C(=O)[C@H](Cc2cc(F)cc(F)c2)NC(=O)CN2CCN(C(=O)Cc3c(C)[nH]c4ccccc34)CC2=O)cc1 | 76.9 | 20.8 | 19.7 | 1.06 | 3.91 | 3.69
16 | COc1ccc(N(C)C(=O)[C@H](Cc2cc(F)cc(F)c2)NC(=O)CN(CC2CCCCC2)C(=O)Cn2nc(C(F)(F)F)cc2C)cc1 | 45.7 | 30.3 | 24.9 | 1.22 | 2 | 2
17 | COc1ccc(N(C)C(=O)[C@H](Cc2ccccc2)NC(=O)Cn2ccc(NC(=O)c3ccc(C)cc3)cc2=O)cc1 | 58.3 | 25.6 | 20.5 | 1.25 | 2.85 | 2.28
18 | COc1ccc(N(C)C(=O)[C@H](Cc2ccccc2)NC(=O)CN2CCN(C(=O)Cc3c(C)[nH]c4ccccc34)CC2=O)cc1 | 108 | 14.3 | 7.74 | 1.84 | 13.9 | 7.73
19 | COc1ccc(N(C)C(=O)[C@H](Cc2cc(F)cc(F)c2)NC(=O)CN(Cc2ccccc2)C(=O)Cc2c(C)[nH]c3ccccc23)cc1 | 28.6 | 2.77 | 6.52 | 0.42 | 4 | 10
20 | COc1ccc(N(C)C(=O)[C@H](Cc2cc(F)cc(F)c2)NC(=O)CN2CCN(C(=O)c3ccc(NC(=O)C4CC4)cc3)CC2=O)cc1 | 88.6 | 14.4 | 15.1 | 0.95 | 5.87 | 6.17
21 | COc1ccc(-n2c([C@H](Cc3ccccc3)NC(=O)CN3CCN(S(=O)(=O)c4ccc([N+](=O)[O-])cc4)CC3)nc3cc(F)ccc3c2=O)cc1 | > 175 | 1.99 | 0.56 | 3.55 | > 312 | > 88
22 | COc1ccc(N(C)C(=O)[C@H](Cc2cc(F)cc(F)c2)NC(=O)CN2CCN(C(=O)Cc3c[nH]c4ccc(OC)cc34)CC2=O)cc1 | 15.9 | > 15.9 | > 15.9 | – | < 1 | < 1
23 | COc1ccc(N(C)C(=O)[C@H](Cc2ccccc2)NC(=O)CN2CCN(C(=O)Cc3c[nH]c4ccc(Br)cc34)CC2=O)cc1 | 16.4 | > 16.4 | > 16.4 | – | < 1 | < 1
24 | COc1ccc(N(C)C(=O)[C@H](Cc2cc(F)cc(F)c2)NC(=O)CN(Cc2ccc(C#N)cc2)C(=O)Cc2cccc3ccccc23)cc1 | > 189 | > 189 | 2.3 | 82.32 | > 82 | –
